Converted amounts (≈) assume the structure as drawn. The source made the active and inactive calls. The calls are words filed in the database; no cut-off is given here.
Assays:
Staphylococcus aureus [1] = experiment: Antibacterial activity against vancomycin-intermediate Staphylococcus aureus Mu50 infected in ddY mouse assessed as viable bacteria in lungs at 100 mg/kg, ip administered 1 day postinfection measured after 3 days (Rvb=9.64 +/- 0.63 log CFU/ml); type: functional; conditions: route intraperitoneal
Serum [2] = experiment: fCmax in serum of methicillin-resistant Staphylococcus aureus infected ddY mouse at 100 mg/kg, ip administered 1 day post infection by paper disk bioassay method; type: ADME, organism-based; set-up: dose 100 mg/kg, route intraperitoneal; conditions: in vivo, 24 h
In short: (§1)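 MRSA-infected mice, one day post-inoculation, received a single 100 mg/kg i.p. dose. Serum and lung homogenate collected at 5–120 min, n = 3 per time point. Paper disk bioassay with Bacillus subtilis ATCC 6633, triplicate, 50 µl sample. Detection limits 0.07 µg/ml (serum) and 0.12 µg/ml (lung). Standards in pooled murine matrix, linear-regression curves. Moment analysis.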

[3] = Cmax in lung of methicillin-resistant Staphylococcus aureus infected ddY mouse at 100 mg/kg, ip administered 1 day post infection by paper disk bioassay method; type: ADME, organism-based; set-up: dose 100 mg/kg, route intraperitoneal; in short: as §1
[4] = fT>MIC in serum of methicillin-resistant Staphylococcus aureus infected ddY mouse at 10 mg/kg, ip BID by paper disk bioassay method; type: functional; conditions: route intraperitoneal
[5] = T>MIC in serum of methicillin-resistant Staphylococcus aureus infected ddY mouse at 10 mg/kg, ip BID by paper disk bioassay method; type: functional; conditions: route intraperitoneal
[6] = T>MIC in lung of methicillin-resistant Staphylococcus aureus infected ddY mouse at 10 mg/kg, ip BID by paper disk bioassay method; type: functional; conditions: route intraperitoneal
[7] = Half life of free unbound fraction in serum of methicillin-resistant Staphylococcus aureus infected ddY mouse at 100 mg/kg, ip administered 1 day post infection by paper disk bioassay method; type: ADME, organism-based; set-up: dose 100 mg/kg, route intraperitoneal; in short: as §1
[8] = Half life in serum of methicillin-resistant Staphylococcus aureus infected ddY mouse at 100 mg/kg, ip administered 1 day post infection by paper disk bioassay method; type: ADME, organism-based; set-up: dose 100 mg/kg, route intraperitoneal; in short: as §1
[9] = AUC (0 to infinity) in serum of methicillin-resistant Staphylococcus aureus infected ddY mouse at 100 mg/kg, ip administered 1 day post infection by paper disk bioassay method; type: ADME, organism-based; set-up: time infinity, dose 100 mg/kg, route intraperitoneal; in short: as §1
[10] = fT>MIC in serum in vancomycin intermediate Staphylococcus aureus infected ddY mouse at 100 mg/kg, ip BID by paper disk bioassay method; type: functional; conditions: route intraperitoneal
[11] = Half life in lung of methicillin-resistant Staphylococcus aureus infected ddY mouse at 100 mg/kg, ip administered 1 day post infection by paper disk bioassay method; type: ADME, organism-based; set-up: dose 100 mg/kg, route intraperitoneal; in short: as §1
Staphylococcus aureus [12] = experiment: Antibacterial activity against methicillin-resistant Staphylococcus aureus NUMR101 infected in ddY mouse assessed as viable bacteria in lungs at 100 mg/kg, ip administered 1 day postinfection (Rvb=8.42 +/- 0.50 log CFU/ml); type: functional; conditions: route intraperitoneal
[13] = T>MIC in lung in vancomycin intermediate Staphylococcus aureus infected ddY mouse at 100 mg/kg, ip BID by paper disk bioassay method; type: functional; conditions: route intraperitoneal
[14] = AUC (0 to infinity) in lung of methicillin-resistant Staphylococcus aureus infected ddY mouse at 100 mg/kg, ip administered 1 day post infection by paper disk bioassay method; type: ADME, organism-based; set-up: dose 100 mg/kg, route intraperitoneal, time infinity; in short: as §1
Serum [15] = experiment: Protein binding in serum of methicillin-resistant Staphylococcus aureus infected ddY mouse at 100 mg/kg, ip; type: ADME, organism-based; set-up: dose 100 mg/kg, route intraperitoneal; conditions: in vivo
[16] = Cmax in serum of methicillin-resistant Staphylococcus aureus infected ddY mouse at 100 mg/kg, ip administered 1 day post infection by paper disk bioassay method; type: ADME, organism-based; set-up: dose 100 mg/kg, route intraperitoneal; in short: as §1
Staphylococcus aureus [17] = experiment: Antibacterial activity against vancomycin intermediate Staphylococcus aureus Mu50 infected in ddY mouse assessed as decrease in lung inflammation at 100 mg/kg, ip after 3 days; type: functional, organism-based; set-up: dose 100 mg/kg
In short: (§2)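 Mice pretreated with cyclophosphamide (100 mg/kg, days −3 and −1) and infected i.v. with Mu50 agar beads (4 x 10^7 to 6 x 10^7 CFU/ml). Given 100 mg/kg i.p. b.i.d. for 3 days, then sacrificed. Lungs fixed in formalin and stained with H&E. Abscesses counted per slice, lung area by cross-section paper, n = 3.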

Staphylococcus aureus [18] = experiment: Antibacterial activity against vancomycin intermediate Staphylococcus aureus Mu50 by broth microdilution method; type: functional
In short: (§3)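 Broth microdilution in Mueller-Hinton II broth. Inoculum 5 x 10^5 CFU/ml. Drugs dissolved in sterile water just before use.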

Staphylococcus aureus [19] = experiment: Antibacterial activity against vancomycin-intermediate Staphylococcus aureus Mu50 infected in ddY mouse assessed as survival of the mouse at 100 mg/kg, ip administered 1 day postinfection measured after 10 days; type: functional; conditions: route intraperitoneal
In short: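 Cyclophosphamide-pretreated (100 mg/kg, days −3 and −1) ddY mice infected i.v. with Mu50 agar beads at 2 x 10^9 to 4 x 10^9 CFU/ml. Treated 100 mg/kg i.p. b.i.d. from day 1 for 10 days. Survival recorded daily for 10 days, n = 10, Kaplan-Meier curves.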

[20] = T>MIC in serum in vancomycin intermediate Staphylococcus aureus infected ddY mouse at 100 mg/kg, ip BID by paper disk bioassay method; type: functional; conditions: route intraperitoneal
Staphylococcus aureus [21] = experiment: Antibacterial activity against methicillin-resistant Staphylococcus aureus NUMR101 by broth microdilution method; type: functional; in short: as §3
Serum [22] = experiment: fAUC (0 to infinity) in serum of methicillin-resistant Staphylococcus aureus infected ddY mouse at 100 mg/kg, ip administered 1 day post infection by paper disk bioassay method; type: ADME, organism-based; set-up: dose 100 mg/kg, route intraperitoneal; conditions: in vivo, 24 h; in short: as §1
Staphylococcus aureus [23] = experiment: Antibacterial activity against vancomycin intermediate Staphylococcus aureus Mu50 infected in ddY mouse assessed as decrease in lung abscesses at 100 mg/kg, ip after 3 days; type: functional, organism-based; set-up: dose 100 mg/kg; in short: as §2
[24] = Half life in lung of methicillin-resistant Staphylococcus aureus infected ddY mouse at 100 mg/kg, ip administered 1 day post infection by fluorescence polarization immunoassay; type: ADME, organism-based; set-up: dose 100 mg/kg, route intraperitoneal
In short: (§4)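 Single 100 mg/kg i.p. dose given 1 day after i.v. MRSA NUMR101 agar-bead infection. Mice killed 5, 15, 30, 60, 90, 120 min after dosing, n = 3 per time point. Serum and saline lung homogenate stored at –80°C. Assayed by fluorescence polarization immunoassay (detection limit 2 µg/ml) against standard curves in pooled murine serum or lung homogenate. Parameters by moment analysis.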

[25] = Cmax in lung of methicillin-resistant Staphylococcus aureus infected ddY mouse at 100 mg/kg, ip administered 1 day post infection by fluorescence polarization immunoassay; type: ADME, organism-based; set-up: dose 100 mg/kg, route intraperitoneal; in short: as §4
Serum [26] = experiment: fAUC (0 to infinity) in serum of methicillin-resistant Staphylococcus aureus infected ddY mouse at 100 mg/kg, ip administered 1 day post infection by fluorescence polarization immunoassay; type: ADME, organism-based; set-up: dose 100 mg/kg, route intraperitoneal; conditions: in vivo, 24 h; in short: as §4
[27] = Half life of free unbound fraction in serum of methicillin-resistant Staphylococcus aureus infected ddY mouse at 100 mg/kg, ip administered 1 day post infection by fluorescence polarization immunoassay; type: ADME, organism-based; set-up: dose 100 mg/kg, route intraperitoneal; in short: as §4
[28] = Cmax in serum of methicillin-resistant Staphylococcus aureus infected ddY mouse at 100 mg/kg, ip administered 1 day post infection by fluorescence polarization immunoassay; type: ADME, organism-based; set-up: dose 100 mg/kg, route intraperitoneal; in short: as §4
[29] = AUC (0 to infinity) in serum of methicillin-resistant Staphylococcus aureus infected ddY mouse at 100 mg/kg, ip administered 1 day post infection by fluorescence polarization immunoassay; type: ADME, organism-based; set-up: time infinity, dose 100 mg/kg, route intraperitoneal; in short: as §4
[30] = AUC (0 to infinity) in lung of methicillin-resistant Staphylococcus aureus infected ddY mouse at 100 mg/kg, ip administered 1 day post infection by fluorescence polarization immunoassay; type: ADME, organism-based; set-up: time infinity, dose 100 mg/kg, route intraperitoneal; in short: as §4
Serum [31] = experiment: fCmax in serum of methicillin-resistant Staphylococcus aureus infected ddY mouse at 100 mg/kg, ip administered 1 day post infection by fluorescence polarization immunoassay; type: ADME, organism-based; set-up: dose 100 mg/kg, route intraperitoneal; conditions: in vivo, 24 h; in short: as §4
[32] = Ratio of AUC (0 to 24 hrs) in lung in vancomycin intermediate Staphylococcus aureus infected ddY mouse at 100 mg/kg, ip BID to MIC for methicillin-resistant Staphylococcus aureus
[33] = Half life in serum of methicillin-resistant Staphylococcus aureus infected ddY mouse at 100 mg/kg, ip administered 1 day post infection by fluorescence polarization immunoassay; type: ADME, organism-based; set-up: dose 100 mg/kg, route intraperitoneal; in short: as §4

## C[C@H]1C=C(c2csc(SC3=C(C(=O)O)N4C(=O)[C@H]([C@@H](C)O)[C@H]4[C@H]3C)n2)CN1 [RAZUPENEM]
Staphylococcus aureus [1]
  CFU/ml: 7.42 log CFU/ml
Serum [2]
  fCmax: 25.81 µg/mL
[3]
  Cmax: 18000 ng/mL
[4]
  fT>MIC: 2.9
[5]
  fT>MIC: 16.9
[6]
  fT>MIC: 0
[7]
  half-life: 0.84 h
[8]
  half-life: 0.84 h
[9]
  AUC(0-inf): 127 µg·h/mL
[10]
  fT>MIC: 23.6
[11]
  half-life: 0.61 h
Staphylococcus aureus [12]
  CFU/ml: 5.5 log CFU/ml
[13]
  fT>MIC: 20.3
[14]
  AUC(0-inf): 28.4 µg·h/mL
Serum [15]
  Activity: 76%
[16]
  Cmax: 108000 ng/mL
Staphylococcus aureus [17]
  Activity: Active
Staphylococcus aureus [18]
  MIC: 2 µg/mL (≈ 4.91 µM)
Staphylococcus aureus [19]
  Activity: 70%
[20]
  fT>MIC: 28.2
Staphylococcus aureus [21]
  MIC: 2 µg/mL (≈ 4.91 µM)
Serum [22]
  fAUC: 30.6 µg·h/mL
Staphylococcus aureus [23]
  Activity: Active

## CN[C@H](CC(C)C)C(=O)N[C@H]1C(=O)N[C@@H](CC(N)=O)C(=O)N[C@H]2C(=O)N[C@H]3C(=O)N[C@H](C(=O)N[C@H](C(=O)O)c4cc(O)cc(O)c4-c4cc3ccc4O)[C@H](O)c3ccc(c(Cl)c3)Oc3cc2cc(c3O[C@@H]2O[C@H](CO)[C@@H](O)[C@H](O)[C@H]2O[C@H]2C[C@](C)(N)[C@H](O)[C@H](C)O2)Oc2ccc(cc2Cl)[C@H]1O [VANCOMYCIN]
[24]
  half-life: 1.72 h
Staphylococcus aureus [1]
  CFU/ml: 8.72 log CFU/ml
[25]
  Cmax: 38500 ng/mL
Serum [26]
  fAUC: 196 µg·h/mL
[27]
  half-life: 2.95 h
[28]
  Cmax: 60800 ng/mL
[29]
  AUC(0-inf): 261 µg·h/mL
[30]
  AUC(0-inf): 127 µg·h/mL
Serum [31]
  fCmax: 45.6 µg/mL
Staphylococcus aureus [12]
  CFU/ml: 5.29 log CFU/ml
Serum [15]
  Activity: 25%
Staphylococcus aureus [18]
  MIC: 8 µg/mL (≈ 5.52 µM)
[32]
  AUC0-24/MIC at 10 mg/kg: 31.8 µg/mL
Staphylococcus aureus [19]
  Activity: 20%
[33]
  half-life: 2.95 h

Source: ChEMBL document CHEMBL1255367, “Potency of SMP-601, a novel carbapenem, in hematogenous murine bronchopneumonia caused by methicillin-resistant and vancomycin-intermediate Staphylococcus aureus” (Antimicrob Agents Chemother, 2008)
